The source made the active and inactive calls. No cut-off for these calls is given here.
Experiments:
Deoxynucleoside kinase = biological target: T1, Deoxynucleoside kinase (Drosophila melanogaster, UniProt Q9XZT6); experiment: Inhibition of Drosophila melanogaster dNK assessed as [methyl-3H]dThd phosphorylation
T1 sequence (Q9XZT6 whole entry): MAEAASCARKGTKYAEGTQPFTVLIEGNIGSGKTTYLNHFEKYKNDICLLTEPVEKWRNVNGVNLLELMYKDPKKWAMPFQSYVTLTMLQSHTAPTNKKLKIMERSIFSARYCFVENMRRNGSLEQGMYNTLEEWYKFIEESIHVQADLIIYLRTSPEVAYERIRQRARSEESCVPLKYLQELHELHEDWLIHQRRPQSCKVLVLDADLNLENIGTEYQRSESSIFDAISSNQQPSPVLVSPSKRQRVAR
Procedure, shortened: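 Purified recombinant enzyme expressed as a GST fusion. Mix: 50 mM Tris–HCl pH 8.0, 2.5 mM MgCl2, 10 mM DTT, 0.5 mM CHAPS, 3 mg/mL BSA, 2.5 mM ATP, 2 µM [methyl-3H]dThd (0.25 µCi). Incubated 37 °C, 30 min, with varied inhibitor levels. Aliquots spotted on DE-81 disks, washed, scintillation-counted.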

Thymidine kinase [1] = biological target: T2, Thymidine kinase (Varicella-zoster virus (strain Dumas) (HHV-3) (Human herpesvirus 3), UniProt P09250); experiment: Inhibition of VZV TK assessed as [methyl-3H]dThd phosphorylation; set-up: species or system Human alphaherpesvirus 3
T2 sequence (P09250 whole entry): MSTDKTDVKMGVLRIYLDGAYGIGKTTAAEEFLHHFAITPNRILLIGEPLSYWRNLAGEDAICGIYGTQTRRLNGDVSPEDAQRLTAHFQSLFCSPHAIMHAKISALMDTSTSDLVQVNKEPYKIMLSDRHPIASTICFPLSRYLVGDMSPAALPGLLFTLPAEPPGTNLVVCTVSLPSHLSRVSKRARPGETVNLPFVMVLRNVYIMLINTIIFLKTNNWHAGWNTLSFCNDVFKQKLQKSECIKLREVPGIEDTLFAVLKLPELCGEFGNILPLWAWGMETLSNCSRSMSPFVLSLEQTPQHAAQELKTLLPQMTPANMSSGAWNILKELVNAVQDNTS

Thymidine kinase [2] = biological target: T3, Thymidine kinase (Human alphaherpesvirus 1, UniProt Q9QNF7); experiment: Inhibition of HSV1 TK assessed as [methyl-3H]dThd phosphorylation
T3 sequence (Q9QNF7 whole entry): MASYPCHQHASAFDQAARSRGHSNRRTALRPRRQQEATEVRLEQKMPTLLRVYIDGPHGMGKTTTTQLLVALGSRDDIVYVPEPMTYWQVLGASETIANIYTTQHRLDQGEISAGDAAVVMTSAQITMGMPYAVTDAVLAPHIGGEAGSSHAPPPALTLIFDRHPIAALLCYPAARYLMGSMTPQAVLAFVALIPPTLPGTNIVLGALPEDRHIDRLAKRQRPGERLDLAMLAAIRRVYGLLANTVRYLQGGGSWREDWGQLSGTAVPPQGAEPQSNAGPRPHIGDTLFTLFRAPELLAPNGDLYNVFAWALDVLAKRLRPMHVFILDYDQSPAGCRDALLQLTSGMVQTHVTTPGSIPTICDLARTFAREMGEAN
Procedure, shortened: (§1)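 Purified recombinant GST-fusion kinases (from pGEX-5X-1 cDNAs) assayed in 50 mM Tris–HCl pH 8.0, 2.5 mM MgCl₂, 10 mM DTT, 0.5 mM CHAPS, 3 mg/mL BSA, 2.5 mM ATP, 0.25 µCi [methyl-³H]dThd (2 µM), ± varying inhibitor levels, 37 °C for 30 min. Reactions spotted on DE-81 filter disks, washed, and counted by scintillation. IC50 is the concentration halving dThd phosphorylation.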

[3] = biological target: T4, Thymidine kinase, cytosolic (Homo sapiens, UniProt P04183); experiment: Inhibition of human TK1 assessed as [methyl-3H]dThd phosphorylation; procedure, shortened: as §1
T4 sequence (P04183 whole entry): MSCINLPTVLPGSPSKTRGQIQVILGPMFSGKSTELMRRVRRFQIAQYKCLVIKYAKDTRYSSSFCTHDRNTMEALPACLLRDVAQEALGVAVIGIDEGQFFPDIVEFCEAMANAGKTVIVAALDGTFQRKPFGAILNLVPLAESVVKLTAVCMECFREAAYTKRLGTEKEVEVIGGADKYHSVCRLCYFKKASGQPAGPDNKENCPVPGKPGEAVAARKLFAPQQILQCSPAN

[4] = biological target: T5, Thymidine kinase 2, mitochondrial (Homo sapiens, UniProt O00142); experiment: Inhibition of human TK2 assessed as [methyl-3H]dThd phosphorylation; procedure, shortened: as §1
T5 sequence (O00142 whole entry): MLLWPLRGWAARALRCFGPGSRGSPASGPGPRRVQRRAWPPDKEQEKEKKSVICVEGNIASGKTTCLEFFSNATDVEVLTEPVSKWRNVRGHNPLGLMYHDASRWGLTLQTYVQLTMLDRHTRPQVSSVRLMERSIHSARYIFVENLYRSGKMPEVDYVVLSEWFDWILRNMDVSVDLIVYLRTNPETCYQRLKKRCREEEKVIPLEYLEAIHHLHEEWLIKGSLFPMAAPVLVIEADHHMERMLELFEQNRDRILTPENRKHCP

Fibroblast [5] = experiment: Decrease in nuclear DNA in human fibroblasts at 100 uM; type: functional; set-up: scale not given: the % may be the effect or the level left
Homo sapiens = species: Homo sapiens; experiment: Inhibition of human fibroblast mitochondrial cytochrome c oxidase
Procedure, shortened: (§2)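 Stationary normal skin fibroblasts were exposed to various concentrations for one week in permissive medium (glucose, uridine, 10% FCS). Cytochrome c oxidase (complex IV) and succinate dehydrogenase (complex II) activities were then assayed. COX/SDH ratios were calculated, with SDH as the mtDNA-independent control.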

[6] = biological target: Deoxyguanosine kinase, mitochondrial (Homo sapiens) (UniProt Q16854); experiment: Inhibition of human fibroblast mitochondrial deoxyguanosine kinase
[7] = biological target: T5, Thymidine kinase 2, mitochondrial; experiment: Inhibition of human fibroblast mitochondrial TK2 using dCyd substrate
Procedure, shortened: (§3)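 Done on mitochondria isolated from human fibroblasts rather than on recombinant enzymes. TK2 activity was measured with dThd or dCyd as substrate. dGK activity was measured as a control. Read-out was IC50.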

[8] = Toxicity assessed as inhibition of mitochondrial function in normal fibroblasts upto 100 uM; type: cell-based; details: human, fibroblast
Procedure, shortened: (§4)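 Primary fibroblasts from healthy-volunteer forearm skin biopsies were used stationary. They were kept at 37 °C in 5% CO₂ in one of two media: permissive DMEM UP (4.5 g/l glucose, 10% FCS, 50 µg/ml uridine) or restrictive GAL (glucose-free RPMI, 50 µM galactose, 10% dialyzed FCS). Cells were exposed to a range of concentrations for 1 week. Viability was counted by trypan blue exclusion.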

[9] = biological target: T6, Deoxyguanosine kinase, mitochondrial (Homo sapiens, UniProt Q16854); experiment: Inhibition of human fibroblast mitochondrial deoxyguanosine kinase; procedure, shortened: as §3
T6 sequence (Q16854 whole entry): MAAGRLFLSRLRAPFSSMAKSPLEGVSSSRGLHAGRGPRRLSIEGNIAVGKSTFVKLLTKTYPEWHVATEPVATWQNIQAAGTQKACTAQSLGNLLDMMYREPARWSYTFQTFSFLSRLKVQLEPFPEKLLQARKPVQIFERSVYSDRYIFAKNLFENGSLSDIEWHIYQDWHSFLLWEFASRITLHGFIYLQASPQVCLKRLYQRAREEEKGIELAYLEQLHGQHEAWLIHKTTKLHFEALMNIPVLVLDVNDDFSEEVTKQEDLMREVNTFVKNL

[10] = Toxicity against human fibroblast cells assessed as alteration of cellular viability upto 60 uM; type: cell-based; procedure, shortened: as §4
[11] = Toxicity against human fibroblast cells assessed as alteration of mitochondrial function up to 60 uM; type: cell-based; procedure, shortened: as §4
[12] = Toxicity assessed as inhibition of mitochondrial function in human fibroblasts above 100 uM; type: cell-based; details: fibroblast; procedure, shortened: as §4
Fibroblast [13] = experiment: Decrease in cytochrome c oxidase to succinate dehydrogenase ratio in human fibroblasts; type: functional, cell-based; procedure, shortened: as §2
[14] = biological target: T5, Thymidine kinase 2, mitochondrial; experiment: Inhibition of human fibroblast mitochondrial TK2 using dThd substrate; procedure, shortened: as §3

Q: With CCCCCCCCn1c(=O)c(C)cn([C@@H]2O[C@H](CO)[C@@H](O)[C@@H]2O)c1=O as the compound, how does the IC50 (Deoxynucleoside kinase) read?
A: > 500 µM

Q: And the IC50 (Thymidine kinase [1])?
A: > 500 µM

Q: And the IC50 (Thymidine kinase [2])?
A: > 500 µM

Q: What about the IC50 [3] of the same compound?
A: > 500 µM

Q: What about the IC50 [4] of the same compound?
A: > 500 µM

Q: Which IC50 (Thymidine kinase [2]) does the source give for CCCCCCCCO[C@H]1[C@H](O)[C@@H](CO)O[C@H]1n1cc(C)c(=O)[nH]c1=O here?
A: > 1000 µM

Q: Which Activity (Fibroblast [5]) does the source give for CCCCCCCCCC(=O)O[C@H]1[C@H](O)[C@@H](CO)O[C@H]1n1cc(/C=C/Br)c(=O)[nH]c1=O here?
A: 50%

Q: What about the Activity (Homo sapiens) of the same compound?
A: Active

Q: And the IC50 [6]?
A: > 1000 µM

Q: And the IC50 [7]?
A: 97 µM

Q: What about the IC50 (Thymidine kinase [2]) of the same compound?
A: > 1000 µM

Q: And the Activity [8]?
A: Active

Q: What about the IC50 [9] of the same compound?
A: > 1000 µM

Q: What about the Activity [10] of the same compound?
A: Non-toxic

Q: And the Activity [11]?
A: Not Active

Q: And the Activity [12]?
A: Toxic

Q: What about the Activity (Fibroblast [13]) of the same compound?
A: Active

Q: And the IC50 [14]?
A: 40 µM

Q: For CC(C)(C)OC(=O)NCCCCCCCCCCCC(=O)O[C@H]1[C@H](O)[C@@H](CO)O[C@H]1n1cc(/C=C/Br)c(=O)[nH]c1=O, which IC50 (Deoxynucleoside kinase) is on record?
A: ≥ 500 µM

Q: What about the IC50 (Thymidine kinase [1]) of the same compound?
A: > 500 µM

Q: What about the IC50 (Thymidine kinase [2]) of the same compound?
A: > 500 µM

Q: What about the IC50 [4] of the same compound?
A: 3.8 µM

Q: Which IC50 (Deoxynucleoside kinase) does the source give for CCCCCCCC(=O)O[C@H]1[C@H](O)[C@@H](CO)O[C@H]1n1cc(C)c(=O)[nH]c1=O here?
A: > 1000 µM

Q: And the IC50 (Thymidine kinase [1])?
A: > 1000 µM

Q: What about the IC50 (Thymidine kinase [2]) of the same compound?
A: > 1000 µM

Q: What about the IC50 [3] of the same compound?
A: > 1000 µM

Q: What about the IC50 [4] of the same compound?
A: 120 µM

Q: Which IC50 (Deoxynucleoside kinase) does the source give for Cc1cn([C@@H]2O[C@H](CO)[C@@H](O)[C@@H]2OCc2ccccc2)c(=O)[nH]c1=O here?
A: > 1000 µM

Q: What about the IC50 (Thymidine kinase [1]) of the same compound?
A: > 1000 µM

Q: And the IC50 (Thymidine kinase [2])?
A: > 1000 µM

Q: What about the IC50 [3] of the same compound?
A: > 1000 µM

Q: What about the IC50 [4] of the same compound?
A: 801 µM

Q: For CCCCC(=O)O[C@H]1[C@H](O)[C@@H](CO)O[C@H]1n1cnc2c(=O)[nH]c(N)nc21, which IC50 (Deoxynucleoside kinase) is on record?
A: > 500 µM

Q: What about the IC50 (Thymidine kinase [1]) of the same compound?
A: > 500 µM

Q: What about the IC50 (Thymidine kinase [2]) of the same compound?
A: > 500 µM

Q: What about the IC50 [3] of the same compound?
A: > 500 µM

Q: What about the IC50 [4] of the same compound?
A: > 500 µM

Q: For Cc1cn([C@@H]2O[C@H](CO)[C@@H](O)[C@@H]2O)c(=O)[nH]c1=O, which IC50 (Thymidine kinase [2]) is on record?
A: 24 µM

Q: For CCCCCCCCCC(=O)N[C@H]1[C@H](O)[C@@H](CO)O[C@H]1n1cc(C)c(=O)[nH]c1=O, which IC50 (Deoxynucleoside kinase) is on record?
A: > 500 µM

Q: And the IC50 (Thymidine kinase [1])?
A: > 500 µM

Q: And the IC50 (Thymidine kinase [2])?
A: > 500 µM

Q: And the IC50 [4]?
A: 480 µM

Q: What does the source list for CCCCCCCCO[C@H]1[C@H](O)[C@@H](CO)O[C@H]1n1cc(C)c(=O)n(CCCCCCCC)c1=O?
A: IC50 (Deoxynucleoside kinase): > 1000 µM; IC50 (Thymidine kinase [1]): > 1000 µM; IC50 (Thymidine kinase [2]): > 1000 µM; IC50 [4]: > 1000 µM

Q: Which IC50 (Deoxynucleoside kinase) does the source give for CCCCCCCC(=O)O[C@H]1[C@H](O)[C@@H](CO)O[C@H]1n1cnc2c(=O)[nH]c(N)nc21 here?
A: > 500 µM

Q: What about the IC50 (Thymidine kinase [1]) of the same compound?
A: > 500 µM

Q: And the IC50 (Thymidine kinase [2])?
A: > 500 µM

Q: And the IC50 [3]?
A: > 500 µM

Q: What about the IC50 [4] of the same compound?
A: > 500 µM

Q: For Nc1ccn([C@@H]2O[C@H](CO)[C@@H](O)[C@@H]2O)c(=O)n1 [CYTARABINE], which IC50 (Thymidine kinase [2]) is on record?
A: > 1000 µM

Q: For CCCCCCCC(=O)O[C@H]1[C@H](O)[C@@H](CO)O[C@H]1n1cc(/C=C/Br)c(=O)[nH]c1=O, which IC50 (Thymidine kinase [2]) is on record?
A: ≥ 1000 µM

Q: Which results are given for CCCCCCCCCCCC(=O)O[C@H]1[C@H](O)[C@@H](CO)O[C@H]1n1cc(C)c(=O)[nH]c1=O?
A: IC50 (Thymidine kinase [2]): ≥ 1000 µM; IC50 [3]: ≥ 1000 µM

Source: ChEMBL document CHEMBL1139173, “Novel selective human mitochondrial kinase inhibitors: design, synthesis and enzymatic activity” (Bioorg Med Chem, 2007)
